Data published in ChEMBL document CHEMBL1671714, “High-level azithromycin resistance occurs in Neisseria gonorrhoeae as a result of a single point mutation in the 23S rRNA genes” (2010).
Converted amounts (≈) assume the structure as drawn. The source made the active and inactive calls. The rule behind the calls is not given here.

Experiments:
[1] = system: Neisseria gonorrhoeae; assay: Antimicrobial activity against Neisseria gonorrhoeae expressing wild type 23S rRNA by Etest; type: functional
In short: (§1)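 Isolates were revived from −80°C cryopreservative stocks by 18 to 20 h of growth on GC agar base with 1% IsoVitaleX at 36°C under 5% CO2, then subcultured. Erythromycin and azithromycin MICs were read by Etest.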

[2] = system: Neisseria gonorrhoeae; assay: Antimicrobial activity against Neisseria gonorrhoeae harboring A2059G mutation in 23S rRNA domain V allele 4 by Etest; type: functional; in short: as §1
[3] = system: Neisseria gonorrhoeae; assay: Antimicrobial activity against Neisseria gonorrhoeae harboring A2059G mutation in 23S rRNA domain V allele 2 by Etest; type: functional; in short: as §1
[4] = system: Neisseria gonorrhoeae; assay: Antimicrobial activity against Neisseria gonorrhoeae C2611T mutation in 23S rRNA domain V allele 3 by Etest; type: functional; in short: as §1
[5] = system: Neisseria gonorrhoeae; assay: Antimicrobial activity against Neisseria gonorrhoeae harboring A2059G mutation in 23S rRNA V domain allele 1, allele 2, allele 3 and allele 4 by Etest; type: functional; in short: as §1
[6] = system: Neisseria gonorrhoeae; assay: Antimicrobial activity against Neisseria gonorrhoeae harboring A2059G mutation in 23S rRNA V domain allele 1, allele 3 and allele 4 by Etest; type: functional; in short: as §1
[7] = system: Neisseria gonorrhoeae; assay: Antimicrobial activity against Neisseria gonorrhoeae isolate 136 NG-MAST sequence type 1704 harboring A2059G mutation in 23S rRNA V domain allele 1, allele 2, allele 3 and allele 4 selected after 0.5 to 8 mg/L of erythromycin by Etest; type: functional
In short: (§2)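 Single-colony expansions of the parent isolate (~1 × 10^8 CFU by viable count) were spread on GC agar with 1% IsoVitaleX containing erythromycin in 2-fold steps from 0.5 to 8.0 mg/liter, and incubated 24 h at 36°C under 5% CO2. Growth on the highest-concentration plate was subcultured, confirmed as gonococcus (Gram stain, oxidase, Phadebact GC), and azithromycin and erythromycin MICs were read by Etest. Passages were run in duplicate.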

[8] = system: Neisseria gonorrhoeae; assay: Antimicrobial activity against Neisseria gonorrhoeae isolate 352521 NG-MAST sequence type 1443 harboring A2059G mutation in 23S rRNA V domain allele 1, allele 2, allele 3 and allele 4 selected after 0.5 to 8 mg/L of erythromycin by Etest; type: functional; in short: as §2
[9] = system: Neisseria gonorrhoeae; assay: Antimicrobial activity against Neisseria gonorrhoeae isolate 252611 NG-MAST sequence type 470 harboring A2059G mutation in 23S rRNA V domain allele 2 by Etest; type: functional; in short: as §1
[10] = system: Neisseria gonorrhoeae; assay: Antimicrobial activity against Neisseria gonorrhoeae isolate 252611 NG-MAST sequence type 470 harboring A2059G mutation in 23S rRNA V domain allele 1, allele 2, allele 3 and allele 4 selected after 0.5 to 8 mg/L of erythromycin by Etest; type: functional; in short: as §2
[11] = system: Neisseria gonorrhoeae; assay: Antimicrobial activity against Neisseria gonorrhoeae isolate 254921 NG-MAST sequence type 649 by Etest; type: functional; in short: as §1
[12] = system: Neisseria gonorrhoeae; assay: Antimicrobial activity against Neisseria gonorrhoeae isolate 254921 NG-MAST sequence type 649 selected after 2 to 8 mg/L of compound by Etest; type: functional
[13] = system: Neisseria gonorrhoeae; assay: Antimicrobial activity against Neisseria gonorrhoeae harboring A2059G mutation in 23S rRNA V domain allele 1, allele 2 and allele 4 by Etest; type: functional; in short: as §1
[14] = system: Neisseria gonorrhoeae; assay: microbe, parasite or virus in culture
[15] = system: Neisseria gonorrhoeae; assay: microbe, parasite or virus in culture; remark: listed apart in the source
[16] = system: Neisseria gonorrhoeae; assay: microbe, parasite or virus in culture; details: isolate 136
[17] = system: Neisseria gonorrhoeae; assay: microbe, parasite or virus in culture; details: isolate 352521
[18] = system: Neisseria gonorrhoeae; assay: Antimicrobial activity against Neisseria gonorrhoeae isolate 254921 NG-MAST sequence type 649 selected after 4 mg/L of erythromycin by Etest; type: functional, organism-based

SMILES	MIC [1]	MIC [2]	MIC [3]	MIC [4]	MIC [5]	MIC [6]	MIC [7]	MIC [8]	MIC [9]	MIC [10]	MIC [11]	MIC [12]	MIC [13]	MIC [14]	MIC [15]	MIC [16]	MIC [17]	Activity [18]
CC[C@H]1OC(=O)[C@H](C)[C@@H](O[C@H]2C[C@@](C)(OC)[C@@H](O)[C@H](C)O2)[C@H](C)[C@@H](O[C@@H]2O[C@H](C)C[C@H](N(C)C)[C@H]2O)[C@](C)(O)C[C@@H](C)CN(C)[C@H](C)[C@@H](O)[C@]1(C)O [AZITHROMYCIN]	0.06 µg/mL (≈ 0.0801 µM)	0.06 µg/mL (≈ 0.0801 µM)	0.06 µg/mL (≈ 0.0801 µM)	0.06 µg/mL (≈ 0.0801 µM)	≥ 256 µg/mL	≥ 256 µg/mL	> 256 µg/mL	> 256 µg/mL	0.38 µg/mL (≈ 0.507 µM)	> 256 µg/mL	0.25 µg/mL (≈ 0.334 µM)	1.5 µg/mL (≈ 2 µM)	≥ 256 µg/mL	2 µg/mL (≈ 2.67 µM)	2 µg/mL (≈ 2.67 µM)	0.25 µg/mL (≈ 0.334 µM)	0.25 µg/mL (≈ 0.334 µM)	
CC[C@H]1OC(=O)[C@H](C)[C@@H](O[C@H]2C[C@@](C)(OC)[C@@H](O)[C@H](C)O2)[C@H](C)[C@@H](O[C@@H]2O[C@H](C)C[C@H](N(C)C)[C@H]2O)[C@](C)(O)C[C@@H](C)C(=O)[C@H](C)[C@@H](O)[C@]1(C)O [ERYTHROMYCIN]											3 µg/mL (≈ 4.09 µM)	4 µg/mL (≈ 5.45 µM)						Active
